Data reported in ChEMBL document CHEMBL5543076, “Chromone-based small molecules for multistep shutdown of arachidonate pathway: Simultaneous inhibition of COX-2, 15-LOX and mPGES-1 enzymes” (Eur J Med Chem, 2024).
Blank lines part the entries; values can stand above or below the compound they belong to. Activity calls are given as the source filed them. The calls are words filed in the database; no cut-off is given here.

What was measured:
[1] = Inhibition of soybean 15-LOX; set-up: species or system Glycine max
Outline: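 Soybean 15-LOX activity measured with a lipoxygenase inhibitor screening kit per the manufacturer's instructions; IC50 determined.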

[2] = molecular target: T1, Prostaglandin G/H synthase 1 (Ovis aries, UniProt P05979); experiment: Inhibition of ovine COX-1 by colorimetric assay
T1 sequence (P05979 whole entry): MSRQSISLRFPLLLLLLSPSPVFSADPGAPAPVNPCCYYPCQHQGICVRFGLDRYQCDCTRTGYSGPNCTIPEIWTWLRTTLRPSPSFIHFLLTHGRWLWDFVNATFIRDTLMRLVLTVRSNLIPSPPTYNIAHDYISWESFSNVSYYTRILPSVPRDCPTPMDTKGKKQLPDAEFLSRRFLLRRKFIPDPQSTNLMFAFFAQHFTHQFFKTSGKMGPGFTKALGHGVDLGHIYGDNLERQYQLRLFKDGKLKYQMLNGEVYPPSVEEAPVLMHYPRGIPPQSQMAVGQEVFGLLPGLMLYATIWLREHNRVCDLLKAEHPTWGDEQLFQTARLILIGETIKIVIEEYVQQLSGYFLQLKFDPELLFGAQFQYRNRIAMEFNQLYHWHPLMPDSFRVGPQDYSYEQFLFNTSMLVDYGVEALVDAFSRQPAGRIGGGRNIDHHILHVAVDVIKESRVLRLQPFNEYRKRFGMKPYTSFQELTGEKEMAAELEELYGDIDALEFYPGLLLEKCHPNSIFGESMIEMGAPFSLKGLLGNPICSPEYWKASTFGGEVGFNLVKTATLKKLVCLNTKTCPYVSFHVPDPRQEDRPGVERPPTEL
Outline: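 Ovine COX-1 enzyme kit, run following the manufacturer's instructions; IC50 reported as mean of three replicates.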

Prostaglandin E synthase = molecular target: T2, Prostaglandin E synthase (Homo sapiens, UniProt O14684); experiment: Inhibition of human mPGE2S1 using PGH2 as substrate measured after 5 mins by ELISA method
T2 sequence (O14684 whole entry): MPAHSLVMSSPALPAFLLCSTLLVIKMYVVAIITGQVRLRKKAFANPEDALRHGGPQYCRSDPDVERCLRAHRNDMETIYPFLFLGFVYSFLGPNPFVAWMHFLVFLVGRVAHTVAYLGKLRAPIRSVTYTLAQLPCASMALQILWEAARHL
Outline: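 Cell-free assay using microsomes from interleukin-1β-stimulated human A549 lung carcinoma cells as enzyme source. Reaction contained 20 μM PGH2 and 2.5 mM glutathione with serial inhibitor dilutions, 5 min at room temperature. Stopped with SnCl2, which converts leftover PGH2 to PGF2α. PGE2 measured by ELISA; IC50 ± SD from log dose–response curve.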

[3] = Toxicity in Wistar rat assessed as effect on gastric ulcer measured after 8 days; conditions: in vivo, 192 h, time 8 day
Outline: (§1)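 Female Wistar rats dosed for eight days; stomachs then removed for gross inspection of ulceration and histology on H&E-stained sections.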

RAW264.7 [4] = experiment: Antiinflammatory activity against LPS-induced mouse RAW264.7 cells assessed as downregulation of TNF-alpha level at 50 ug/ml incubated for 24 hrs by RT-PCR analysis relative to control; assay type: functional; conditions: dose 50 µg/ml
RAW264.7 [5] = experiment: Antiinflammatory activity against LPS-induced mouse RAW264.7 cells assessed as upregulation of IL-10 level at 50 ug/ml incubated for 24 hrs by RT-PCR analysis relative to control; assay type: functional; conditions: dose 50 µg/ml
[6] = Toxicity in Wistar rat assessed as effect on epithelium measured after 8 days by H and E staining based analysis; conditions: in vivo, 192 h, time 8 day; outline: as §1
Rattus norvegicus = experiment: Antiinflammatory activity in formalin-induced paw edema in Wistar rat model assessed as reduction in paw edema volume at 5 mg/kg, po administered once daily via gavage by 7 days by vernier caliper method; assay type: functional, organism-based; conditions: time 7.0 day
[7] = Toxicity in Wistar rat assessed as increase in submucosal inflammatory cells measured after 8 days by H and E staining based analysis; conditions: 192 h, time 8 day; outline: as §1
RAW264.7 [8] = experiment: Antiinflammatory activity against LPS-induced mouse RAW264.7 cells assessed as downregulation of iNOS level at 50 ug/ml incubated for 24 hrs by RT-PCR analysis relative to control; assay type: functional; conditions: dose 50 µg/ml
[9] = Toxicity in Wistar rat assessed as dilation of submucosal blood vessels measured after 8 days by H and E staining based analysis; conditions: 192 h, time 8 day; outline: as §1
RAW264.7 [10] = experiment: Antiinflammatory activity against LPS-induced mouse RAW264.7 cells assessed as downregulation of IL-1 beta level at 50 ug/ml incubated for 24 hrs by RT-PCR analysis relative to control; assay type: functional; conditions: dose 50 µg/ml
RAW264.7 [11] = experiment: Antiinflammatory activity against LPS-induced mouse RAW264.7 cells assessed as downregulation of COX-2 level at 50 ug/ml incubated for 24 hrs by RT-PCR analysis relative to control; assay type: functional; conditions: dose 50 µg/ml
RAW264.7 [12] = experiment: Cytotoxicity against mouse RAW264.7 cells measured after 72 hrs by MTT assay; assay type: functional, cell-based
Outline: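 RAW264.7 cells were seeded at 4 × 10³ per well with compound (100 to 0.4 μg/ml, in DMSO) for 72 h at 37 °C, 5% CO2. MTT (5 mg/ml solution) was added for 4 h, formazan dissolved in DMSO, and absorbance read at 490 nm.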

[13] = Toxicity in Wistar rat assessed as abundant submucosal infiltration measured after 8 days by H and E staining based analysis; conditions: in vivo, 192 h, time 8 day; outline: as §1
[14] = Toxicity in Wistar rat assessed as congested vessels measured after 8 days by H and E staining based analysis; conditions: in vivo, 192 h, time 8 day; outline: as §1
[15] = Toxicity in Wistar rat assessed as effect on ulceration measured after 8 days by H and E staining based analysis; conditions: in vivo, 192 h, time 8 day; outline: as §1

IC50 (Prostaglandin E synthase): 4.9 µM | IC50 [1]: 3.05 µM | IC50 [2]: 9.82 µM
Structure (SMILES): COc1ccc2occ(/C=N/NC(=O)OCc3ccccc3)c(=O)c2c1
Activity [3]: Non-Toxic | Activity (RAW264.7 [4]): 32% | Activity (RAW264.7 [5]): 43% | Activity [6]: Non-Toxic | Activity (Rattus norvegicus): Active | Activity [7]: Toxic | Activity (RAW264.7 [8]): 32% | Activity [9]: Toxic | Activity (RAW264.7 [10]): 54% | Activity (RAW264.7 [11]): 33% | Activity (RAW264.7 [12]): inactive

IC50 (Prostaglandin E synthase): 4.1 µM | IC50 [1]: 1.72 µM | IC50 [2]: 12.2 µM
Structure (SMILES): O=C(N/N=C/c1coc2ccccc2c1=O)OCc1ccccc1
Activity [3]: Non-Toxic | Activity [13]: Toxic | Activity (RAW264.7 [4]): 32% | Activity (RAW264.7 [5]): 43% | Activity [6]: Non-Toxic | Activity (Rattus norvegicus): Active | Activity (RAW264.7 [8]): 32% | Activity [14]: Toxic | Activity (RAW264.7 [10]): 54% | Activity (RAW264.7 [11]): 33% | Activity (RAW264.7 [12]): inactive

IC50 (Prostaglandin E synthase): 20.1 µM
Structure (SMILES): Cc1ccc(-c2cc(C(F)(F)F)nn2-c2ccc(S(N)(=O)=O)cc2)cc1 [CELECOXIB]
Activity [15]: Non-Toxic

IC50 (Prostaglandin E synthase): 2.8 µM | IC50 [1]: 2.39 µM | IC50 [2]: 11.1 µM
Structure (SMILES): COc1ccc2c(=O)c(/C=N/NC(=O)OCc3ccccc3)coc2c1
Activity [3]: Non-Toxic | Activity (RAW264.7 [4]): 32% | Activity (RAW264.7 [5]): 43% | Activity [6]: Non-Toxic | Activity (Rattus norvegicus): Active | Activity [7]: Toxic | Activity (RAW264.7 [8]): 32% | Activity [9]: Toxic | Activity (RAW264.7 [10]): 54% | Activity (RAW264.7 [11]): 33% | Activity (RAW264.7 [12]): inactive

More lines, now with the values behind:

Structure (SMILES): CN/N=C/c1coc2ccc(OC)cc2c1=O
IC50 [1]: 3.25 µM | IC50 [2]: 8.67 µM

Structure (SMILES): COC(=O)N/N=C/c1coc2ccccc2c1=O
IC50 (Prostaglandin E synthase): 3.7 µM | IC50 [1]: 2.77 µM | IC50 [2]: 7.43 µM

Structure (SMILES): O=C([O-])Cc1ccccc1Nc1c(Cl)cccc1Cl.[Na+] [DICLOFENAC SODIUM]
Activity [13]: Toxic | Activity [6]: Non-Toxic | Activity [14]: Toxic

Structure (SMILES): CN/N=C/c1coc2ccccc2c1=O
IC50 [1]: 4.44 µM | IC50 [2]: 4.04 µM

Structure (SMILES): COC(=O)N/N=C/c1coc2cc(OC)ccc2c1=O
IC50 [1]: 4.59 µM | IC50 [2]: 6.01 µM

Structure (SMILES): COC(=O)N/N=C/c1coc2ccc(OC)cc2c1=O
IC50 [1]: 4.08 µM | IC50 [2]: 6.92 µM

Structure (SMILES): O=c1c(O)c(-c2ccc(O)c(O)c2)oc2cc(O)cc(O)c12 [QUERCETIN]
IC50 [1]: 3.34 µM

Structure (SMILES): CN/N=C/c1coc2cc(OC)ccc2c1=O
IC50 [1]: 4.31 µM | IC50 [2]: 3.62 µM
